Laboratory results reported in ChEMBL document CHEMBL3351619 (J Med Chem, 2014).
The source made the active and inactive calls. No cut-off for these calls is given here.

Tests used:
[1] = biological target: T1, 5-hydroxytryptamine receptor 7 (Homo sapiens, UniProt P34969); assay: Displacement of [3H]LSD from human 5-HT7 expressed in HEK-293 cells after 120 mins by scintillation spectrometry; type: cell-based, HEK293
Summary of the method: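 Competition binding on membranes of CHO-K1 or HEK-293 cells transfected with human 5-HT7 receptor, radioligand [3H]LSD; 5-CT as reference. Two to four experiments, each in triplicate; Ki reported as mean.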

[2] = biological target: T2, 5-hydroxytryptamine receptor 1A (Homo sapiens, UniProt P08908); assay: Displacement of [3H]-8-OH-DPAT from human 5-HT1A expressed in CHO-K1 cells after 120 mins by scintillation spectrometry; type: cell-based
T2 sequence (P08908 whole entry): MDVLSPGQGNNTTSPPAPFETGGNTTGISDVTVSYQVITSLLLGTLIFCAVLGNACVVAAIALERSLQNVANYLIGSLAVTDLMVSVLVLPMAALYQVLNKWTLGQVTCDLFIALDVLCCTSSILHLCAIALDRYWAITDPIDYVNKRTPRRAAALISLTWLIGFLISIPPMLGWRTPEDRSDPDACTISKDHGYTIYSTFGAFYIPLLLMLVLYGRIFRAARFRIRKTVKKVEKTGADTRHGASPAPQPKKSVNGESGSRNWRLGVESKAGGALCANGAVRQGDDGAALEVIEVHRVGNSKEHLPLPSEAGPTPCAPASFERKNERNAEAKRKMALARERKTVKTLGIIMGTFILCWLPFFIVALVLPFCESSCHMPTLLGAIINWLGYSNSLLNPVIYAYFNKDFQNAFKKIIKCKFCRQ
Summary of the method: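 Competitive radioligand binding on membranes from transfected cells expressing human 5-HT1A receptor, with [3H]-8-OH-DPAT as the radioligand. Affinity is given as Ki, the mean of two to four experiments, each run in triplicate.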

[3] = test system: Mus musculus; assay: Effect on core body temperature in C57BL/6J mouse at 0.3 to 1 mg/kg, ip administered as single dose; type: functional, organism-based
Summary of the method: (§1)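 C57BL/6J mice (male and female, 8−12 weeks), single ip doses in 0.9% saline vehicle, start 9:00 h. Rectal probe core temperature taken at baseline just before injection, at 15 and 30 min, then every 30 min to 2 h. For antagonism, test drug given 30 min before 8-OH-DPAT (0.3 mg/kg ip).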

[4] = test system: Mus musculus; assay: Antidepressant activity in C57BL/6J mouse assessed as decrease in the immobility at 1 mg/kg, ip administered as single dose measured for last 4 mins of test by tail suspension method relative to vehicle-treated control; type: functional, organism-based; parameters: dose 1 mg/kg
[5] = biological target: Melatonin receptor (Homo sapiens) (UniProt P48039+P49286); assay: Displacement of [125I]-2-iodomelatonin from MT1 (unknown origin) at 1 uM after 60 mins; type: protein assay
Summary of the method: (§2)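 Single test concentration of 1 μM; percent displacement of the respective radioligand binding at each target.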

[6] = test system: Mus musculus; assay: Inhibition of 8-OH-DPAT-induced hypothermia in C57BL/6J mouse assessed as reduction in core body temperature at 1 mg/kg, ip administered 30 mins prior challenge as single dose; type: functional, organism-based; parameters: dose 1 mg/kg; summary of the method: as §1
[7] = test system: Mus musculus; assay: Antidepressant activity in C57BL/6J mouse assessed as decrease in the immobility at 1 mg/kg, ip administered as single dose measured for last 4 mins of test by forced swim test relative to vehicle-treated control; type: functional, organism-based; parameters: dose 1 mg/kg
Summary of the method: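 Male and female C57BL/6J mice, 8−12 weeks, group housed; single ip injection, 0.9% saline vehicle; start 9:00 h. Mouse placed 6 min in clear cylinder (16 cm diameter, 25 cm high) holding 10 cm of 25 °C water, replaced between animals; trained observer scored immobility (no movement beyond keeping head above surface) over last 4 min. N = 7−9/group; Student's two-tailed unpaired t test.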

[8] = biological target: 5-hydroxytryptamine receptor 2A (Homo sapiens) (UniProt P28223); assay: Displacement of [3H]ketanserin from 5-HT2A (unknown origin) at 1 uM after 60 mins; summary of the method: as §2
[9] = test system: Mus musculus; assay: Antidepressant activity in C57BL/6J mouse assessed as decrease in the immobility at 10 mg/kg, ip administered as single dose measured for last 4 mins of test by tail suspension method relative to vehicle-treated control; type: functional, organism-based; parameters: dose 10 mg/kg
[10] = biological target: T1, 5-hydroxytryptamine receptor 7; assay: Antagonist activity at human 5-HT7 expressed in HEK-293 cells assessed as inhibition in serotonin-induced increase in cAMP level after 45 mins by HTRF assay; type: functional, cell-based, HEK293
Summary of the method: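 From the concentration–response curve, maximal inhibition (Imax) and IC50 were read, and the dissociation constant KB was calculated.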

[11] = biological target: T3, Corticotropin-releasing factor receptor 1 (Homo sapiens) (UniProt P34998); assay: Displacement of [125I]sauvagine from CRF1 (unknown origin) at 1 uM after 120 mins; summary of the method: as §2
T3 sequence (whole entry): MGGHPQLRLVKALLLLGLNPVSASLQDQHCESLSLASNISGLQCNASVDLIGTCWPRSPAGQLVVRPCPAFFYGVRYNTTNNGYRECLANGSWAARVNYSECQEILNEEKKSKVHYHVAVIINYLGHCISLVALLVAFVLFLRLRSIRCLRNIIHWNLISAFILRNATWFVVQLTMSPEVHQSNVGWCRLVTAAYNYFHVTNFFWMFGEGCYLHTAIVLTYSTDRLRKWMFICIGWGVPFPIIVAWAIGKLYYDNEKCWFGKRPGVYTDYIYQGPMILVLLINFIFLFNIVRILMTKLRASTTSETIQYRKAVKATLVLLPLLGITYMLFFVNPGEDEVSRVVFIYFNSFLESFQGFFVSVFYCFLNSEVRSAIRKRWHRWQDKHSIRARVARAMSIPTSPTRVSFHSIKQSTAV

[12] = biological target: Sodium-dependent serotonin transporter (Homo sapiens) (UniProt P31645); assay: Displacement of [3H]imipramine from 5-HT transporter (unknown origin) at 1 uM after 60 mins; summary of the method: as §2
[13] = biological target: T1, 5-hydroxytryptamine receptor 7; assay: Agonist activity at human 5-HT7 expressed in HEK-293 cells assessed as increase in cAMP level after 45 mins by HTRF assay; type: functional, cell-based, HEK293

T1 sequence (P34969 whole entry): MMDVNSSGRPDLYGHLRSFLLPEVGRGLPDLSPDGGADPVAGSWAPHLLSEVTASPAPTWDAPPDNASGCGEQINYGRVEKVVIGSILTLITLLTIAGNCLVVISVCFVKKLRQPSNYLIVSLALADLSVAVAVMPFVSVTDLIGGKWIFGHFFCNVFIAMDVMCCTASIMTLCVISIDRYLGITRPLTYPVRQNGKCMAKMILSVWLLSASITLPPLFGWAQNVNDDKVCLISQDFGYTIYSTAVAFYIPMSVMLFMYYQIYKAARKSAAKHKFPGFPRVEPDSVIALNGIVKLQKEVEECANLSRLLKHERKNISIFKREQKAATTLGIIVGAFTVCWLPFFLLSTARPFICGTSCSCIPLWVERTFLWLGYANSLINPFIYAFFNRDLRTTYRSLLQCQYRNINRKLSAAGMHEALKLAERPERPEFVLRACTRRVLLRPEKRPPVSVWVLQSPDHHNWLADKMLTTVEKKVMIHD
Chain of Sodium-dependent serotonin transporter (Homo sapiens) (P31645 whole entry, looked up): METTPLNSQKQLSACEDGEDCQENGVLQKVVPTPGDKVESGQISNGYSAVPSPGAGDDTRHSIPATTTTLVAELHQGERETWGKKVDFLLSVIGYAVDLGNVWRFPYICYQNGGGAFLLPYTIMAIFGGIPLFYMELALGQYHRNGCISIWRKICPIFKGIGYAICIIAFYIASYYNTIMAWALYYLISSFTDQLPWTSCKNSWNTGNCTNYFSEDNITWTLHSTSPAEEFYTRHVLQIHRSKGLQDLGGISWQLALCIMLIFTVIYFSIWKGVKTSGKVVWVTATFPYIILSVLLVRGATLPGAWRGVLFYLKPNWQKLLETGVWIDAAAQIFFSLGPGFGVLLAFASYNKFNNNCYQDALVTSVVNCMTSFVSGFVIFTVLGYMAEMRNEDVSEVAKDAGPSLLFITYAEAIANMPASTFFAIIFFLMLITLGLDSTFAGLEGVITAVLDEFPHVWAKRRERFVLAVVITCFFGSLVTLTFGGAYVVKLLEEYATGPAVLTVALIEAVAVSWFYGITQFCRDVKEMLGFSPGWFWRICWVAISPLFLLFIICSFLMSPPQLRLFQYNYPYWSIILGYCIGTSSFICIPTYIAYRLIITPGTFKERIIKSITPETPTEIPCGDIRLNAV
Chain of 5-hydroxytryptamine receptor 2A (Homo sapiens) (P28223 whole entry): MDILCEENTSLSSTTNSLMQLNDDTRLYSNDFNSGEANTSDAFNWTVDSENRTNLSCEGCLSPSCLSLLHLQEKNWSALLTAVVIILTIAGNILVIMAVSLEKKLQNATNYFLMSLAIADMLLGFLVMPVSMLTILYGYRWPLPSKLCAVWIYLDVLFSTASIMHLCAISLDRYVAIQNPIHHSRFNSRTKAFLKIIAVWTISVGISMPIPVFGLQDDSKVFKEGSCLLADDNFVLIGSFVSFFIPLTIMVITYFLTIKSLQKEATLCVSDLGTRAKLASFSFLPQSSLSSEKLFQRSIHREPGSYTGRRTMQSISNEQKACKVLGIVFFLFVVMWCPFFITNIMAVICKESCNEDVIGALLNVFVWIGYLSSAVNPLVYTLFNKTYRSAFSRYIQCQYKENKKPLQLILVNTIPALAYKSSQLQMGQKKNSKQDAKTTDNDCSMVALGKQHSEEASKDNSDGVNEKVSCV

Row | SMILES | Ki [1] [nM] | Ki [2] [nM] | IC50 [10] [nM] | also measured
1 | O=C1Cc2ccccc2N1CCCCCCN1CCc2ccccc2C1 | 24 | 576 |  | 
2 | O=C1Cc2ccccc2N1CCCCCN1CCc2ccccc2C1 | 28 | 523 |  | 
3 | O=C1Cc2ccccc2N1CCCCCCCN1CCc2ccccc2C1 | 36 | > 1000 |  | 
4 | O=C1Cc2ccccc2N1CCCCCCCN1CC[C@H]2CCCC[C@@H]2C1 (racemic) | 62 | > 1000 |  | 
5 | O=C1Cc2ccccc2N1CC/C=C/CCN1CCc2ccccc2C1 | 0.7 | > 1000 | 2200 | Activity [3]: inactive; Activity [4]: Active; inhibition [5]: -4%; inhibition [6]: Active; Activity [7]: Active; inhibition [8]: 15%; Activity [9]: inactive; inhibition [11]: -10%; inhibition [12]: 14%; EC50 [13]: 230 nM
6 | O=C1Cc2ccccc2N1CCCCCN1CC[C@H]2CCCC[C@@H]2C1 (racemic) | 41 | 491 |  | 
7 | O=C1Cc2ccccc2N1CCCCN1CC[C@H]2CCCC[C@@H]2C1 (racemic) | 29 | 470 |  | 
8 | CN1C[C@@H](NS(=O)(=O)N(C)C)C[C@@H]2c3cccc4c3c(cn4C)C[C@H]21 [MESULERGINE] |  |  | 290 | 
9 | O=C1Cc2ccccc2N1CC/C=C/CCN1CC[C@H]2CCCC[C@@H]2C1 (racemic) | 2.7 | > 1000 | 2300 | EC50 [13]: 60 nM
